Measured values collected from several papers.
Mode: inhibitor
BCHE: Cholinesterase (BCHE, Equus caballus, UniProt P81908)

CC(C)(C)OC(=O)NC1CCCN(C(=O)/C=C/c2cccc(F)c2)C1 (stereo not shown) — IC50 (BCHE; enzyme activity, Ellman): 15.3 µM
CN1CC[C@@]2(C)c3cc(OC(=O)Nc4ccccc4)ccc3N(C)[C@@H]12 — IC50 (Aldehyde dehydrogenase, dimeric NADP-preferring (ALDH3A1, Homo sapiens, UniProt P30838); enzyme activity, fluorescence): < 10 µM
COc1cc(/C=C/C(=O)NC2CCN(Cc3ccccc3)CC2)ccc1OC(=O)N1CCCC1 — IC50 (BCHE; enzyme activity, Ellman): 3.4 µM
O=C(O)C(/C=C/c1c(Cl)cccc1Cl)=N\Nc1nc(-c2ccc(Cl)cc2)cs1 — IC50 (BCHE; enzyme activity): 7.36 µM
CCN(CC)C(=O)Oc1ccc(/C=C/C(=O)NC2CCN(Cc3ccccc3)CC2)cc1 — IC50 (BCHE; enzyme activity, Ellman): 15.2 µM
CC(C)(C)OC(=O)NC1CCCN(C(=O)C=Cc2ccccc2)C1 (stereo not shown) — IC50 (BCHE; enzyme activity, Ellman): 43.7 µM
O=C(N1CCC2(CC1)C[C@H](CN1CCCCS1(=O)=O)CCO2)C1(c2ccccc2)CCCC1 — IC50 (DHX58 (Homo sapiens, UniProt Q96C10); ATPase activity): > 50 µM
CCN(C)C(=O)Oc1ccc(CCC(=O)N(CC)Cc2ccccc2)cc1OC — IC50 (BCHE; enzyme activity, Ellman): 12.7 µM
CC(=O)c1c(C)c2cnc(Nc3ccc(C4CCN(CCS(C)(=O)=O)CC4)cn3)nc2n(C2CCCC2)c1=O — IC50 (Cytochrome P450 2B6 (CYP2B6, Homo sapiens, UniProt P20813); enzyme activity; human, liver microsomes): > 10 µM
O=C(O)C(/C=C/c1c(Cl)cccc1Cl)=N\Nc1nc(-c2ccc(Br)cc2)cs1 — IC50 (BCHE; enzyme activity): 8.47 µM
CC(C)(C)OC(=O)NC1CCCN(C(=O)/C=C/c2ccc(Br)cc2)C1 (stereo not shown) — IC50 (BCHE; enzyme activity, Ellman): 38.1 µM
O=C(O)C(/C=C/c1c(Cl)cccc1Cl)=N\Nc1nc(-c2ccc(F)cc2)cs1 — IC50 (BCHE; enzyme activity): 4.04 µM
CN(C)C(=O)Oc1ccc(/C=C/C(=O)NC2CCN(Cc3ccccc3)CC2)cc1 — IC50 (BCHE; enzyme activity, Ellman): 11.5 µM
CC(C)(C)OC(=O)NC1CCCN(C(=O)/C=C/c2cccc([N+](=O)[O-])c2)C1 (stereo not shown) — IC50 (BCHE; enzyme activity, Ellman): > 50 µM
COc1cc(/C=C/C(=O)NC2CCN(Cc3ccccc3)CC2)ccc1OC(=O)N(C)C — IC50 (BCHE; enzyme activity, Ellman): 9.6 µM
COc1ccc(OC)c(/C=C/C(=O)N2CCCC(NC(=O)OC(C)(C)C)C2)c1 (stereo not shown) — IC50 (BCHE; enzyme activity, Ellman): > 50 µM
